Published values pooled from the literature.
Protocols differ between the studies behind these lines.
Target: Serine/threonine-protein kinase 32A (STK32A, Homo sapiens, UniProt Q8WU08)

Compound	read-out	action	technique	tested at	quantity	value
O=C(NC[C@@H]1[C@H]2CN(C(=O)OCc3cc(C(F)(F)F)cc(C(F)(F)F)c3)C[C@@H]12)c1ccc2[nH]nnc2c1	cell-free assay		competition with immobilised ligand	1 µM	remaining binding	72%
CN1CC(Oc2cnc(C#N)cc2-c2ccn3nc(NC(=O)C4CC4)cc3c2)C1	enzyme activity	inhibitor		1 µM	inhibition	3%
COc1cc(Cl)c(C(=O)N[C@@H](CN[C@H]2CC[C@@H](N)CC2)Cc2ccc(C#N)cc2)cc1-c1ccc(CN[C@H](C)c2ccc(C)cc2)o1	enzyme activity	inhibitor		1 µM	remaining activity	97%
Cn1c2c(Cl)c(Cl)ccc2c2cc(N)[nH]c(=O)c21	thermal stability		DSF	10 µM	ΔTm	-0.3 °C
Cc1ccc(C(=O)Nc2ccc(CN3CCN(C)CC3)c(C(F)(F)F)c2)cc1C#Cc1cnc2cccnn12	cell-free assay			23.5 nM	remaining signal	90%
Cn1c2c(c3ccc(Cl)c(Cl)c31)C(C#N)C1(CCCCC1)NC2=O (racemic)	thermal stability		DSF	10 µM	ΔTm	0.2 °C
Cc1c(C(=O)O)cc(-c2ccc(C3CCNCC3)cc2)c2ccc(-c3ccc(C(F)(F)F)cc3)cc12	binding		competition with immobilised ligand	1 µM	remaining binding	89%
Nc1ncnc2occ(-c3ccc(NC(=O)Nc4cc(C(F)(F)F)ccc4F)cc3)c12	cell-free assay			20 µM	remaining signal	3.2%
CN1CCC2(CC1)NC(=O)c1c(c3ccc(Cl)c(Cl)c3n1C)C2C#N (racemic)	thermal stability		DSF	10 µM	ΔTm	-0.4 °C
CN(C)c1nccc(-c2cnc3ncccn23)n1	binding			1 µM	remaining binding	47%
